According to ChEMBL document CHEMBL3407336, “Discovery of 1H-pyrazol-3(2H)-ones as potent and selective inhibitors of protein kinase R-like endoplasmic reticulum kinase (PERK)” (J Med Chem, 2015):

Legend:
[1] = Intrinsic clearance in rat microsomes; format: ADME, Microsome
[2] = Mean residence time in Sprague-Dawley rat at 1 mg/kg, iv; format: ADME, organism-based; design: dose 1 mg/kg, route intravenous; settings: in vivo
How it was run: (§1)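 PK in male Sprague-Dawley rats or male CD-1 mice. For iv, 1 mg/kg was given as a DMSO solution. For po, compound was given as a solution in the vehicle and at the dose named in each line, with MsOH-acidified vehicles at pH 2.0.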

[3] = Clearance in Sprague-Dawley rat at 1 mg/kg, iv; format: ADME, organism-based; design: dose 1 mg/kg, route intravenous; settings: in vivo; how it was run: as §1
[4] = Volume of distribution at steady state in Sprague-Dawley rat at 1 mg/kg, iv; format: ADME, organism-based; design: dose 1 mg/kg, route intravenous; settings: in vivo, read-out: Vdss; how it was run: as §1
[5] = AUC in Sprague-Dawley rat at 2 mg/kg, po compound dosed in 1% Tween 80/99% OraPlus; format: ADME, organism-based; design: dose 2 mg/kg, route oral; settings: plasma; how it was run: as §1
[6] = Oral bioavailability in Sprague-Dawley rat at 2 mg/kg compound dosed in 1% Tween 80/99% OraPlus; format: ADME, organism-based; settings: in vivo; how it was run: as §1
[7] = AUC in Sprague-Dawley rat at 2.5 mg/kg, po compound dosed in 1% Tween 80/2% HPMC/97% H2O with MsOH at pH 2; format: ADME, organism-based; design: dose 2.5 mg/kg, route oral; settings: plasma; how it was run: as §1
[8] = Oral bioavailability in Sprague-Dawley rat at 2.5 mg/kg compound dosed in 1% Tween 80/2% HPMC/97% H2O with MsOH at pH 2; format: ADME, organism-based; settings: in vivo; how it was run: as §1
[9] = AUC in Sprague-Dawley rat at 2.5 mg/kg, po compound dosed in 1% Pluronic F68/1% HPMC/15% Captisol/83% H2O with MsOH at pH 2; format: ADME, organism-based; design: dose 2.5 mg/kg, route oral; settings: plasma; how it was run: as §1
[10] = Oral bioavailability in Sprague-Dawley rat at 2.5 mg/kg compound dosed in 1% Pluronic F68/1% HPMC/15% Captisol/83% H2O with MsOH at pH 2; format: ADME, organism-based; settings: in vivo; how it was run: as §1
Mus musculus [11] = test: Mean residence time in CD1 mouse at 1 mg/kg, iv; format: ADME, organism-based; design: dose 1 mg/kg, route intravenous; settings: in vivo; how it was run: as §1
Mus musculus [12] = test: Volume of distribution at steady state in CD1 mouse at 1 mg/kg, iv; format: ADME, organism-based; design: dose 1 mg/kg, route intravenous; settings: in vivo; how it was run: as §1
[13] = AUC in CD1 mouse at 2.5 mg/kg, po compound dosed in 1% Pluronic F68/1% HPMC/15% Captisol/83% H2O with MsOH at pH 2; format: ADME, organism-based; design: dose 2.5 mg/kg, route oral; settings: plasma; how it was run: as §1
[14] = Oral bioavailability in CD1 mouse at 2.5 mg/kg compound dosed in 1% Pluronic F68/1% HPMC/15% Captisol/83% H2O with MsOH at pH 2; format: ADME, organism-based; settings: in vivo; how it was run: as §1

Row | MRT [2] [h] | clearance [3] [mL/min/kg] | Vd [4] [L/kg] | AUC [9] [µM·h] | bioavailability [10] [%] | Structure (SMILES) | other results
1 |  |  |  |  |  | CNc1ncc2cc(-c3c(C)ccc(C(=O)c4c(-c5ccccc5)n(C)n(-c5ccccc5)c4=O)c3N)ccc2n1 | microsomal CLint [1]: 29 µL/min/mg
2 | 10.4 | 1.17 | 0.73 |  |  | COc1cc2nccc(Oc3ccc(NC(=O)c4c(-c5ccccc5)n(C)n(-c5ccccc5)c4=O)nc3)c2cc1OC | AUC [5]: 20.2 µM·h; bioavailability [6]: 50%
3 |  |  |  |  |  | CNc1ncc2cc(-c3cc(C(=O)c4c(-c5ccccc5)n(C)n(-c5ccccc5)c4=O)ccc3C)ccc2n1 | microsomal CLint [1]: 497 µL/min/mg
4 | 0.5 | 16.7 | 0.56 |  |  | CNc1ncc2cc(-c3cc(C(=O)c4c(-c5ccccc5)n(C)n(-c5ccccc5)c4=O)ccc3N)ccc2n1 | AUC [7]: 0.8 µM·h; bioavailability [8]: 18%
5 |  |  |  |  |  | CNc1ncc2cc(-c3cc(C(=O)c4c(-c5ccccc5)n(C)n(-c5ccccc5)c4=O)ccc3Cl)ccc2n1 | microsomal CLint [1]: 167 µL/min/mg
6 | 3.9 | 9.5 | 2.2 | 3.8 | 48 | CNc1ncc2c(F)c(-c3c(C)ccc(C(=O)c4c(-c5ccccc5)n(C)n(-c5ccccc5)c4=O)c3N)ccc2n1 | 
7 | 5.5 | 8.33 | 2.7 | 3.7 | 49 | CNc1ncc2c(Cl)c(-c3c(C)ccc(C(=O)c4c(-c5ccccc5)n(C)n(-c5ccccc5)c4=O)c3N)ccc2n1 | 
8 | 1.4 | 36.7 | 2.6 | 1.2 | 69 | Cc1ncc2cc(-c3c(C)ccc(C(=O)c4c(-c5ccccc5)n(C)n(-c5ccccc5)c4=O)c3N)ccc2n1 | 
9 | 2.2 | 23.3 | 3.1 | 0.1 | 3 | Cc1nc2ccc(-c3c(C)ccc(C(=O)c4c(-c5ccccc5)n(C)n(-c5ccccc5)c4=O)c3N)cc2s1 | 
10 | 3.1 | 10.7 | 2 | 2.5 | 35 | CNc1nc2ccc(-c3c(C)ccc(C(=O)c4c(-c5ccccc5)n(C)n(-c5ccccc5)c4=O)c3N)cc2s1 | 
11 | 2.2 | 50 | 6.5 | 1 | 67 | Cc1ccc(C(=O)c2c(-c3ccccc3)n(C)n(-c3ccccc3)c2=O)c(N)c1-c1ccc2nc(N)sc2c1 | 
12 | 5.3 | 15.7 | 5 | 3.4 | 76 | Cc1ccc(C(=O)c2c(-c3ccccc3)n(C)n(-c3ccccc3)c2=O)c(N)c1-c1ccc2nc(C(F)F)sc2c1 | 
13 | 10.8 | 12.5 | 8.1 | 3.2 | 83 | Cc1ccc(C(=O)c2c(-c3ccccc3)n(C)n(-c3ccccc3)c2=O)c(N)c1-c1ccc2nc(C(F)(F)F)sc2c1 | 
14 | 2.3 | 26.7 | 3.6 | 1.4 | 55 | Cc1ccc2cc(-c3c(C)ccc(C(=O)c4c(-c5ccccc5)n(C)n(-c5ccccc5)c4=O)c3N)ccc2n1 | MRT (Mus musculus [11]): 5 h; Vdss (Mus musculus [12]): 1.2 L/kg; AUC [13]: 8.8 µM·h; bioavailability [14]: 46%
15 | 11.9 | 1.67 | 1.2 | 23.6 | 98 | Cc1nc(N)c2c(-c3ccc4c(c3)CCN4C(=O)Cc3cc(F)cc(C(F)(F)F)c3)cn(C)c2n1 | 
